# From ChEMBL document CHEMBL1132342, “Novel hypotensive agents from Verbesina caracasana. 6. Synthesis and pharmacology of caracasandiamide” (1999)
# Values joined by “and” are separate entries in the source; they are usually repeats but may differ in a detail not shown here. Identical values can stand only once.
# How the values were obtained:
# Rattus norvegicus [1] = test: Change in diastolic blood pressure after iv administration of 800 ug/Kg compound (treatment with hexamethonium (5 mg/Kg, iv)in anesthetized rats; format: functional, Artery
# Method in brief: (§1)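 In anesthetized male Wistar rats, responses to iv compound (200–1600 µg/kg, ratio 2.0) were measured alone and under three pretreatments: continuous iv papaverine infusion (1 mg/kg/min), ip reserpine (5 mg/kg/day for 2 days), or iv hexamethonium (5 mg/kg). Peak changes are given as mean ± SE, n = 6 per group; p < 0.05 versus control.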
# Rattus norvegicus [2] = test: Change in mean aortic flow after iv administration of 50 ug/Kg in anesthetized rats; format: functional
# Method in brief: (§2)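 Male Wistar rats (299 ± 3 g) were anesthetized with ethylurethane ip, tracheally cannulated and breathing spontaneously, at 37 °C, and stabilized for 60 min. Doses of 50-3200 µg/kg (ratio 2.0) in saline were injected by femoral vein, 50 µL each. Recordings: femoral arterial BP, electromagnetic abdominal-aortic flow, SV from integrated pulsatile flow, polygraphic RF. Peak changes, mean ± SE, n = 12 (n = 7 at 3200).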
# Rattus norvegicus [3] = test: Maximum rate of rise of the left ventricular isovolumetric pressure after iv administration of 800 ug/Kg compound (treatment with reserpine(5 mg/kg/day for 2 days, ip)in anesthetized rats; format: functional, Heart left ventricle
# Method in brief: (§3)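 Anesthetized rats, n = 6 per group, received iv doses of 200–1600 µg/kg (ratio 2.0) either alone (control) or under pretreatment: continuous iv papaverine infusion 1 mg/kg/min, reserpine 5 mg/kg/day ip for 2 days, or hexamethonium 5 mg/kg iv. Peak changes in BP, heart rate and dP/dt recorded; means ± SE, p < 0.05 versus control.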
# Rattus norvegicus [4] = test: Maximum rate of rise of the left ventricular isovolumetric pressure was measured after iv administration of 400 ug/Kg in the presence of adrenaline (agonist) in anesthetized rats; format: functional, Heart left ventricle
# Method in brief: (§4)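 Anesthetized male Wistar rats, two groups of 8, received 400 or 1600 µg/kg iv. Before and after this dose, iv agonist challenges were given: noradrenaline 1 µg/kg, adrenaline, acetylcholine 2.50 µg/kg, or isoprenaline. Systolic/diastolic BP, heart rate and dP/dt responses were recorded before (control) and after dosing; significance was set at p < 0.05 versus control.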
# Rattus norvegicus [5] = test: Change in diastolic blood pressure after iv administration of 100 ug/Kg in anesthetized rats; format: functional, Artery
# Method in brief: (§5)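 Adult male Wistar rats under ip ethylurethane (10% w/v in saline, 1 mL/kg) with tracheal cannula and spontaneous breathing, kept at 37 °C. Arterial BP was recorded by femoral artery catheter; compound in saline (50 µL) was given via femoral vein at 50–3200 µg/kg, ratio 2.0. Peak change is given as mean ± SE, n = 12 (n = 7 at 3200 µg/kg).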
# Rattus norvegicus [6] = test: Change in systolic blood pressure after iv administration of 400 ug/Kg in the presence of isoprenaline (agonist) in anesthetized rats; format: functional, Artery; method in brief: as §4
# Rattus norvegicus [7] = test: Change in heart rate after iv administration of 4.12 uM/Kg in anesthetized rats; format: functional
# Rattus norvegicus [8] = test: Change in diastolic blood pressure after iv administration of 4.12 uM/Kg in anesthetized rats; format: functional, Artery
# Rattus norvegicus [9] = test: Change in diastolic blood pressure after iv administration of 400 ug/Kg compound (treatment with hexamethonium (5 mg/Kg, iv)in anesthetized rats; format: functional, Artery; method in brief: as §1
# Rattus norvegicus [10] = test: Change in heart rate after iv administration of 400 ug/Kg in the presence of noradrenaline (agonist) in anesthetized rats; format: functional
# Rattus norvegicus [11] = test: Change in systolic blood pressure after iv administration of 800 ug/Kg compound (treatment with reserpine(5 mg/kg/day for 2 days, ip)in anesthetized rats; format: functional, Artery; method in brief: as §3
# Rattus norvegicus [12] = test: Change in systolic blood pressure after iv administration of 4.12 uM/kg in anesthetized rats; format: functional, Artery
# Method in brief: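 Doses were 4.12 µM/kg (two agents), guanethidine 25, clonidine 0.108, hexamethonium 12, reserpine 8, papaverine 5 and histamine […]. Peak changes in systolic BP or HR were recorded.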
# Rattus norvegicus [13] = test: Change in diastolic blood pressure after iv administration of 50 ug/Kg in anesthetized rats; format: functional, Artery; method in brief: as §5
# Rattus norvegicus [14] = test: Change in systolic blood pressure after iv administration of 1600 ug/Kg in the presence of acetylcholine (agonist) in anesthetized rats; format: functional, Artery
# Rattus norvegicus [15] = test: Maximum rate of rise of the left ventricular isovolumetric pressure was measured after iv administration of 1600 ug/Kg in anesthetized rats; format: functional, Heart left ventricle
# Method in brief: (§6)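 Urethane-anesthetized (10% w/v, […] ip in saline) adult male Wistar rats, trachea cannulated, breathing spontaneously, 37 °C. Femoral artery catheter for blood pressure, femoral vein for dosing. Sequential iv doses 50–3200 µg/kg (ratio 2.0) in saline, each given after parameters returned to baseline. Peak changes recorded; means ± SE, n = 12 (n = 7 at 3200 µg/kg).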
# Rattus norvegicus [16] = test: Maximum rate of rise of the left ventricular isovolumetric pressure was measured after iv administration of 3200 ug/Kg in anesthetized rats; format: functional, Heart left ventricle; method in brief: as §6
# Rattus norvegicus [17] = test: Change in respiratory frequency after iv administration of 100 ug/Kg in anesthetized rats; format: functional; method in brief: as §2
# Rattus norvegicus [18] = test: Maximum rate of rise of the left ventricular isovolumetric pressure was measured after iv administration of 400 ug/Kg in the presence of noradrenaline (agonist) in anesthetized rats; format: functional, Heart left ventricle; method in brief: as §4
# Rattus norvegicus [19] = test: Maximum rate of rise of the left ventricular isovolumetric pressure after iv administration of 400 ug/Kg compound (treatment with hexamethonium (5 mg/Kg, iv)in anesthetized rats; format: functional, Heart left ventricle; method in brief: as §3
# Rattus norvegicus [20] = test: Maximum rate of rise of the left ventricular isovolumetric pressure was measured after iv administration of 4.12 uM/kg in anesthetized rats; ratio given for dP/dt; format: functional, Heart left ventricle
# Rattus norvegicus [21] = test: Change in stroke volume after iv administration of 50 ug/Kg in anesthetized rats; format: functional; method in brief: as §2
# Rattus norvegicus [22] = test: Change in diastolic blood pressure after iv administration of 1600 ug/Kg in the presence of acetylcholine (agonist) in anesthetized rats; format: functional, Artery
# Method in brief: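 Urethane-anesthetized male Wistar rats (16 rats, two equal groups) received 400 or 1600 µg/kg compound iv. Cardiovascular responses to iv agonist boluses (noradrenaline 1 µg/kg, acetylcholine 2.50 µg/kg, adrenaline, isoprenaline) were measured before and after compound dosing. Peak responses are given as mean ± SE; p < 0.05 versus control mean.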
# Rattus norvegicus [23] = test: Change in stroke volume after iv administration of 100 ug/Kg in anesthetized rats; format: functional; method in brief: as §2
# Rattus norvegicus [24] = test: Change in systolic blood pressure after iv administration of 1600 ug/Kg in the presence of noradrenaline (agonist) in anesthetized rats; format: functional, Artery
# Rattus norvegicus [25] = test: Maximum rate of rise of the left ventricular isovolumetric pressure was measured after iv administration of 100 ug/Kg in anesthetized rats; format: functional, Heart left ventricle; method in brief: as §6
# Rattus norvegicus [26] = test: Change in heart rate after iv administration of 50 ug/Kg in anesthetized rats; format: functional; method in brief: as §2
# Rattus norvegicus [27] = test: Change in systolic blood pressure after iv administration of 400 ug/Kg in the presence of acetylcholine (agonist) in anesthetized rats; format: functional, Artery; method in brief: as §4
compound,measurement,setting,value
COc1ccc(C2C(c3ccc(OC)c(OC)c3)[C@H](C(=O)NCCCC/N=C(\N)NCC=C(C)C)[C@@H]2C(=O)NCCCC/N=C(\N)NCC=C(C)C)cc1OC (stereo not given in full) [CARACASANDIAMIDE],BP,Rattus norvegicus [1],-53 mmHg
same,Change in mean aortic flow,Rattus norvegicus [2],26%
same,Mean aortic flow,Rattus norvegicus [2],19 mL/min
same,dP/dt,Rattus norvegicus [3],720 mmHg s-1
same,dP/dt,Rattus norvegicus [4],6848 mmHg s-1
same,BP,Rattus norvegicus [5],10 mmHg
same,Change in BP,Rattus norvegicus [5],13%
same,BP,Rattus norvegicus [6],-36 mmHg
same,Heart rate,Rattus norvegicus [7],-35 beats min-1
same,BP,Rattus norvegicus [8],-47 mmHg
same,BP,Rattus norvegicus [9],-45 mmHg
same,Heart rate,Rattus norvegicus [10],23 beats min-1
same,BP,Rattus norvegicus [11],-11 mmHg
same,BP,Rattus norvegicus [12],-43 mmHg
same,BP,Rattus norvegicus [13],10 mmHg
same,Change in BP,Rattus norvegicus [13],13%
same,BP,Rattus norvegicus [14],-38 mmHg
same,Change in dP/dt,Rattus norvegicus [15],60%
same,dP/dt,Rattus norvegicus [15],3676 mmHg s-1
same,Change in dP/dt,Rattus norvegicus [16],77%
same,dP/dt,Rattus norvegicus [16],4708 mmHg s-1
same,Change in respiratory frequency,Rattus norvegicus [17],6 beats min-1 and 6%
same,dP/dt,Rattus norvegicus [18],5136 mmHg s-1
same,dP/dt,Rattus norvegicus [19],3938 mmHg s-1
same,dP/dt,Rattus norvegicus [20],3990 mmHg s-1
same,Change in stroke volume,Rattus norvegicus [21],36%
same,BP,Rattus norvegicus [22],-54 mmHg
same,Change in stroke volume,Rattus norvegicus [23],10%
same,Stroke volume,Rattus norvegicus [23],20 µL
same,BP,Rattus norvegicus [24],24 mmHg
same,Change in dP/dt,Rattus norvegicus [25],18%
same,dP/dt,Rattus norvegicus [25],1129 mmHg s-1
same,Change in heart rate,Rattus norvegicus [26],-3%
same,Heart rate,Rattus norvegicus [26],-9 beats min-1
same,BP,Rattus norvegicus [27],-27 mmHg
